Measurements from ChEMBL document CHEMBL3856209, “Novel pyrazolopyridine derivatives as potential angiogenesis inhibitors: Synthesis, biological evaluation and transcriptome-based mechanistic analysis” (Eur J Med Chem, 2016).
The source made the active and inactive calls.

Assays:
[1] = system: HUVEC; assay: Effect on CENPA gene expression in serum-starved HUVEC after 24 hrs by microarray analysis relative to control; format: functional, Homo sapiens
Procedure, shortened: (§1)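 Serum-starved confluent HUVEC treated with 2 μM compound or DMSO in 2.5% FBS for 6 h or 24 h; RNA hybridized to Illumina Human-HT12 arrays. Data background-corrected, vst-transformed and rsn-normalized. Differential probes called by moderated paired t-test (limma) at p < 0.05 and log2 fold change >|0.5| vs DMSO.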

[2] = system: HUVEC; assay: Effect on ELMOD1 gene expression in serum-starved HUVEC after 24 hrs by microarray analysis relative to control; format: functional, Homo sapiens
Procedure, shortened: (§2)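 Confluent, serum-starved HUVEC (pooled from 3–5 donors, passage ≤4) treated with 2 μM compound or vehicle with 2.5% FBS for 6 h or 24 h. Total RNA hybridized to Illumina Human-HT12 arrays. Data were background-corrected, vst-transformed and rsn-normalized. Hits called by moderated paired t-test versus DMSO-treated cells, p < 0.05 and log2 fold change >|0.5|.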

[3] = system: HUVEC; assay: Effect on CCNB2 gene expression in serum-starved HUVEC after 6 hrs by microarray analysis relative to control; format: functional, Homo sapiens; procedure, shortened: as §1
[4] = system: HUVEC; assay: Effect on ZAK gene expression in serum-starved HUVEC after 6 hrs by microarray analysis relative to control; format: functional, Homo sapiens
[5] = system: HUVEC; assay: Effect on CCNB2 gene expression in serum-starved HUVEC after 24 hrs by microarray analysis relative to control; format: functional, Homo sapiens; procedure, shortened: as §1
[6] = system: HUVEC; assay: Effect on SPC24 gene expression in serum-starved HUVEC after 6 hrs by microarray analysis relative to control; format: functional, Homo sapiens
Procedure, shortened: (§3)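 Confluent serum-starved HUVEC (primary, pooled from 3–5 donors, passage ≤4) treated with 2 μM compound or DMSO vehicle in 2.5% FBS for 6 h or 24 h. Total RNA hybridized to Illumina Human-HT12 arrays, background-corrected, vst-transformed and rsn-normalized. Differential expression versus DMSO by moderated paired t-test (p < 0.05, |log2 fold change| > 0.5).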

[7] = system: HUVEC; assay: Effect on RHOB gene expression in serum-starved HUVEC after 6 hrs by microarray analysis relative to control; format: functional, Homo sapiens
[8] = system: HUVEC; assay: Effect on MAP1B gene expression in serum-starved HUVEC after 6 hrs by microarray analysis relative to control; format: functional, Homo sapiens
Procedure, shortened: (§4)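 Serum-starved confluent HUVEC (pooled from 3–5 donors, passage ≤4) were treated with 2 μM compound or vehicle in 2.5% FBS for 6 h or 24 h, and total RNA was isolated. Hybridization was on Illumina Human-HT12. Data were processed with bgAdjust, vst and rsn normalization. Changes versus DMSO were called by moderated paired t-test at p < 0.05 and |log2 fold change| > 0.5.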

[9] = system: HUVEC; assay: Effect on CKS1B gene expression in serum-starved HUVEC after 24 hrs by microarray analysis relative to control; format: functional, Homo sapiens; procedure, shortened: as §1
[10] = system: HUVEC; assay: Effect on ELMOD1 gene expression in serum-starved HUVEC after 6 hrs by microarray analysis relative to control; format: functional, Homo sapiens; procedure, shortened: as §2
[11] = system: HUVEC; assay: Effect on HINT3 gene expression in serum-starved HUVEC after 6 hrs by microarray analysis relative to control; format: functional, Homo sapiens; procedure, shortened: as §2
[12] = system: HUVEC; assay: Effect on GANAB gene expression in serum-starved HUVEC after 6 hrs by microarray analysis relative to control; format: functional, Homo sapiens; procedure, shortened: as §2
[13] = system: HUVEC; assay: Effect on KIF22 gene expression in serum-starved HUVEC after 6 hrs by microarray analysis relative to control; format: functional, Homo sapiens; procedure, shortened: as §4
[14] = system: HUVEC; assay: Effect on RDH11 gene expression in serum-starved HUVEC after 24 hrs by microarray analysis relative to control; format: functional, Homo sapiens
[15] = system: HUVEC; assay: Effect on TRIP13 gene expression in serum-starved HUVEC after 6 hrs by microarray analysis relative to control; format: functional, Homo sapiens
[16] = system: HUVEC; assay: Effect on EIF3CL gene expression in serum-starved HUVEC after 24 hrs by microarray analysis relative to control; format: functional, Homo sapiens; procedure, shortened: as §3
[17] = Downregulation of UBE2C gene expression in serum-starved HUVEC at 2 uM after 24 hrs by qRT-PCR analysis; format: functional, cell-based; conditions: Homo sapiens
Procedure, shortened: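 Serum-starved confluent HUVEC treated with 2 μM compound or vehicle in 2.5% FBS for 24 h. Total RNA isolated and qRT-PCR run in triplicate (95 °C 5 min; 40 cycles of 95 °C 5 s, 58 °C 20 s, 72 °C 5 s), normalized to RPS18S. Fold change vs control, n = 3.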

[18] = system: HUVEC; assay: Effect on MYLIP gene expression in serum-starved HUVEC after 6 hrs by microarray analysis relative to control; format: functional, Homo sapiens
[19] = system: HUVEC; assay: Effect on GPR116 gene expression in serum-starved HUVEC after 6 hrs by microarray analysis relative to control; format: functional, Homo sapiens; procedure, shortened: as §2
[20] = system: HUVEC; assay: Effect on LPIN1 gene expression in serum-starved HUVEC after 6 hrs by microarray analysis relative to control; format: functional, Homo sapiens
[21] = system: HUVEC; assay: Effect on FEN1 gene expression in serum-starved HUVEC after 24 hrs by microarray analysis relative to control; format: functional, Homo sapiens; procedure, shortened: as §3
[22] = system: HUVEC; assay: Effect on KIF4A gene expression in serum-starved HUVEC after 6 hrs by microarray analysis relative to control; format: functional, Homo sapiens
[23] = system: HUVEC; assay: Effect on ACAT2 gene expression in serum-starved HUVEC after 24 hrs by microarray analysis relative to control; format: functional, Homo sapiens; procedure, shortened: as §1
[24] = system: HUVEC; assay: Effect on LMNB2 gene expression in serum-starved HUVEC after 6 hrs by microarray analysis relative to control; format: functional, Homo sapiens; procedure, shortened: as §4
[25] = system: HUVEC; assay: Effect on KRT18P55 gene expression in serum-starved HUVEC after 6 hrs by microarray analysis relative to control; format: functional, Homo sapiens; procedure, shortened: as §4
[26] = system: HUVEC; assay: Effect on CDK1 gene expression in serum-starved HUVEC after 6 hrs by microarray analysis relative to control; format: functional, Homo sapiens; procedure, shortened: as §1
[27] = system: HUVEC; assay: Effect on TYMP gene expression in serum-starved HUVEC after 6 hrs by microarray analysis relative to control; format: functional, Homo sapiens
[28] = system: HUVEC; assay: Effect on DKK1 gene expression in serum-starved HUVEC after 24 hrs by microarray analysis relative to control; format: functional, Homo sapiens; procedure, shortened: as §3
[29] = system: HUVEC; assay: Effect on LSS gene expression in serum-starved HUVEC after 24 hrs by microarray analysis relative to control; format: functional, Homo sapiens; procedure, shortened: as §4
[30] = system: HUVEC; assay: Effect on KIF4A gene expression in serum-starved HUVEC after 24 hrs by microarray analysis relative to control; format: functional, Homo sapiens; procedure, shortened: as §4
[31] = system: HUVEC; assay: Effect on HMGB2 gene expression in serum-starved HUVEC after 6 hrs by microarray analysis relative to control; format: functional, Homo sapiens
[32] = system: HUVEC; assay: Effect on EMCN gene expression in serum-starved HUVEC after 24 hrs by microarray analysis relative to control; format: functional, Homo sapiens; procedure, shortened: as §3
[33] = system: HUVEC; assay: Effect on ASAP1 gene expression in serum-starved HUVEC after 24 hrs by microarray analysis relative to control; format: functional, Homo sapiens
Procedure, shortened: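 Serum-starved confluent HUVEC (primary, pooled from 3–5 donors, passage ≤4) treated with 2 μM test compound or DMSO vehicle (working dilutions ≤0.1% v/v) in presence of 2.5% FBS for 6 h or 24 h; total RNA hybridized to Illumina Human-HT12 arrays; background correction, vst, rsn normalization; moderated paired t-test versus DMSO, thresholds p < 0.05 and log2 fold change >|0.5|.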

[34] = system: HUVEC; assay: Effect on TMEM154 gene expression in serum-starved HUVEC after 6 hrs by microarray analysis relative to control; format: functional, Homo sapiens
[35] = system: HUVEC; assay: Effect on CCL5 gene expression in serum-starved HUVEC after 6 hrs by microarray analysis relative to control; format: functional, Homo sapiens; procedure, shortened: as §1
[36] = system: HUVEC; assay: Effect on HLA-DPA1 gene expression in serum-starved HUVEC after 6 hrs by microarray analysis relative to control; format: functional, Homo sapiens; procedure, shortened: as §2

SMILES: COc1ccc(Cn2nc(-c3ccccc3)c3cc(Cl)nc(N4CCNCC4)c32)cc1
- log2FC [1]: -0.5592
- log2FC [2]: -0.514
- log2FC [3]: -0.1297
- log2FC [4]: 0.5589
- log2FC [5]: -0.5884
- log2FC [6]: 0.1186
- log2FC [7]: -0.225
- fold change (FC) [8]: 0.5859
- log2FC [9]: -0.5699
- log2FC [10]: -0.1337

SMILES: COc1ccc(Cn2nc(-c3ccccc3)c3cc(Nc4ccc(N5CCN(C)CC5)cc4)nc(N4CCNCC4)c32)cc1
- log2FC [11]: -0.0444
- log2FC [12]: -0.1113
- log2FC [13]: -0.0345

SMILES: COc1ccc(Cn2nc(-c3ccccc3)c3cc(Nc4ccc(N5CCN(C)CC5)cc4)nc(N4CCN(C)CC4)c32)cc1
- log2FC [14]: 0.6682
- log2FC [1]: -0.6147
- log2FC [15]: -0.1432
- fold change (FC) [16]: -0.1982
- Activity [17]: Active
- fold change (FC) [18]: -0.5593
- log2FC [3]: -0.1003
- fold change (FC) [19]: 0.1625
- log2FC [5]: -0.7404
- fold change (FC) [20]: 0.2925
- fold change (FC) [21]: -0.6
- log2FC [6]: -0.1032
- fold change (FC) [22]: 0.0285
- log2FC [23]: 1.8135
- fold change (FC) [24]: 0.1414
- log2FC [25]: -0.0175
- log2FC [26]: -0.1173
- log2FC [27]: 0.5089
- fold change (FC) [28]: -0.6899
- log2FC [29]: 1.6178
- log2FC [30]: -0.5756
- fold change (FC) [31]: -0.0362
- fold change (FC) [32]: 0.5299
- fold change (FC) [33]: 0.1181
- fold change (FC) [34]: 0.2897
- fold change (FC) [13]: -0.1033
- fold change (FC) [35]: 0.2358
- fold change (FC) [36]: 0.6583
